Measured values collected from several papers.
Each line is one published result; the experiments were not run side by side.
Target: Cyclin-dependent kinase 3 (CDK3, Homo sapiens, UniProt Q00526)

SMILES | read-out | technique | concentration | remaining binding [%]
Nc1ncc2c(n1)-c1c([nH]c3ccc(C#CC4CC4)cc13)CCCC2 | binding | competition with immobilised ligand | 1 µM | 77
Cc1cnn2ncc(-c3ccnc(N(C)C)n3)c2c1 | binding |  | 1 µM | 86
O=C(c1ccc(Nc2nccc(-c3cc4ccccc4s3)n2)cc1)N1CCC(N2CCCC2)CC1 | binding | competition with immobilised ligand | 1 µM | 98
COc1cnc(Nc2cccc(S(N)(=O)=O)c2)nc1N1CCN(c2ccccc2)C(=O)C1 | binding | competition with immobilised ligand | 1 µM | 99
O=C(NCCCN1CCOCC1)c1ccc(Nc2ncc(Cl)c(-c3ccc(Cl)s3)n2)cc1 | binding | competition with immobilised ligand | 1 µM | 44
CS(=O)(=O)c1cc(C2(NC(=O)c3cncc4c3cnn4-c3ccc(F)cc3)CC2)ccn1 | cell-free assay | competition with immobilised ligand | 1 µM | 81
CCN1CCN(Cc2ccc(C(=O)Nc3ccc(C)c(Oc4ccc5c(c4)CC(=O)N5)c3)cc2C(F)(F)F)CC1 | binding | competition with immobilised ligand | 1 µM | 100
CCS(=O)(=O)c1cc2cc(C[C@](O)(CC(C)(C)c3ccc(F)cc3C(N)=O)C(F)(F)F)[nH]c2cn1 | cell-free assay | competition with immobilised ligand | 1 µM | 100
CN(C)c1nccc(-c2cnc3ncccn23)n1 | binding |  | 1 µM | 79
O=C(c1ccc(Nc2ncc(Cl)c(-c3cc4ccccc4s3)n2)cc1)N1CCC(N2CCCC2)CC1 | binding | competition with immobilised ligand | 1 µM | 48
CCCOc1ccc([C@@H]2[C@@H](C(=O)O)[C@H](c3ccc4c(c3)OCO4)CN2CC(=O)Nc2c(CC)cccc2CC)cc1 | cell-free assay | competition with immobilised ligand | 1 µM | 100
CC1CCCN1c1nccc(-c2cnn3ncccc23)n1 (stereo not drawn) | binding |  | 1 µM | 100
O=C1CCc2cc(Nc3cc(OC4CCOCC4)c([N+](=O)[O-])cc3Cl)ccc2N1 | cell-free assay | competition with immobilised ligand | 1 µM | 100
C[C@H]1CCN(c2nccc(-c3cnn4ncccc34)n2)C1 | binding |  | 1 µM | 86
C[C@H](c1ccnc(Nc2nc3ccc(-c4cc(N(C)C)ncn4)cc3[nH]2)c1)N1CCN(C(=O)CC(F)(F)F)CC1 | cell-free assay | competition with immobilised ligand | 0.1 µM | 100
CN(C)c1ncc(F)c(-c2cnn3ncccc23)n1 | binding |  | 1 µM | 82
C[C@@H]1CN(c2ccc3ncc(-c4ccc5[nH]nc(C6CC6)c5c4)n3n2)C[C@H](C)O1 | binding | competition with immobilised ligand | 50 nM | 100
O=C(NCC1CCOCC1)c1n[nH]cc1NC(=O)c1c(F)cccc1F | binding | competition with immobilised ligand | 1 µM | 75
C[C@H](c1cccc(C#N)c1)n1cc(Cl)cc(C(N)=O)c1=N | cell-free assay | competition with immobilised ligand | 1 µM | 100
F[C@@H]1CCN(c2nccc(-c3cnn4ncccc34)n2)C1 | binding |  | 1 µM | 100
CNC(=O)[C@@H]1CC[C@@H](n2c(-c3ccc4cnccc4c3)nc3ccc(C(=O)NCc4cccc(C(N)=O)c4)cc32)C1 | binding | competition with immobilised ligand | 1 µM | 89
